≈ marks a conversion by molar mass, not a printed value. Calls of active or inactive are those of the source. The calls are words filed in the database; no cut-off is given here.
Experiments:
[1] = system: Mycolicibacterium smegmatis; assay: Antimycobacterial activity against Mycobacterium smegmatis MC2 155 after 48 hrs by serial dilution method; type: functional; conditions: str. MC2 155, 48 h
Method in brief: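 M. smegmatis grown in Middlebrook 7H9 with 10% albumin–dextrose complex and 0.03% Tween80 at 37 °C. Twofold serial dilutions of compound were combined with mid-log culture diluted to OD570 0.01, giving a final range of […] in 7H9 broth. Incubated in ambient air at 37 °C for 48 h. MIC taken as the lowest concentration preventing visible growth.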

HepG2 = assay: Cytotoxicity against human HepG2 cells assessed as reduction in cell viability after 72 hrs by MTT assay; type: cell-based; conditions: hepg2, 72 h
Method in brief: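 HepG2 cells grown in Eagle's MEM with 10% FBS at 37 °C and 5% CO2. Cells were scraped, resuspended at ~1 × 10^6 cells/mL, plated and left 24 h, then exposed to compound at 400 to 0.2 µg/mL for 72 h. Viability read by MTT assay. IC50 (50% loss of viability) taken from a dose–response curve versus log10 concentration.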

[2] = system: Mycobacterium tuberculosis; assay: Antimycobacterial activity against Mycobacterium tuberculosis H37Rv ATCC 27294 after 7 days by microplate alamar blue assay; type: functional; conditions: H37Rv ATCC 27294, 168 h
Method in brief: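 MABA run in 7H12 medium in 96-well plates for 7 days at 37 °C. Alamar Blue and Tween 80 were then added for a further 24 h. Fluorescence was read at 530/590 nm. MIC was the lowest concentration giving a 90% fluorescence (or luminescence) reduction versus controls. Luciferase reporter strains or intracellular ATP were used for compounds with background fluorescence. Isoniazid and rifampin were run as controls.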

[3] = system: Mycobacterium tuberculosis; assay: Antimycobacterial activity against Mycobacterium tuberculosis H37Rv ATCC 27294 at 50 ug/ml after 7 days by microplate alamar blue assay relative to control; type: functional; conditions: H37Rv ATCC 27294, 168 h
Peritoneal macrophage = assay: Cytotoxicity against Balb/c mouse peritoneal macrophages assessed as reduction in cell viability after 48 hrs by MTT assay; type: cell-based
Method in brief: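 Murine peritoneal macrophages, 1 × 10^6 cells/well, exposed to compound at 0.1 to 250 µg/ml in RPMI-1640 with 10% FBS for 48h. MTT (5 mg/ml) added for 3 h at 37°C, formazan dissolved in 0.04M HCl in isopropanol for 15 min at room temperature, absorbance read at 570 nm. IC50 (50% loss of viability) taken from a dose–response curve of percentage activity versus log10 concentration.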

[4] = system: Mycobacterium tuberculosis; assay: Antimycobacterial activity against Mycobacterium tuberculosis MC2 6030 after 2 to 3 weeks by agar plate method; type: functional
Method in brief: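 Strain mc²6030 is a pantothenate auxotroph lacking RD1, grown at 37 °C in Sauton's medium plus 20 μg/ml pantothenic acid. Serial 10-fold dilutions of actively growing culture were plated on 7H10/OADC agar with 20 μg/ml pantothenic acid and increasing compound concentrations, from 10 mg/ml DMSO stocks. Plates were held 2–3 weeks at 37 °C. MIC was the concentration inhibiting 99% of growth; isoniazid served as control.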

[5] = system: Mycolicibacterium smegmatis; assay: Inhibition of fattyacid biosynthesis in Mycobacterium smegmatis MC2 155 assessed as reduction in [1-14C]acetate incorporation at 5 times antibacterial MIC preincubated for 90 mins followed by [1-14C]acetate addition measured after 1 hr by liquid scintillation counting based TLC method; type: functional; conditions: str. MC2 155
[6] = system: Mycolicibacterium smegmatis; assay: Inhibition of epoxy-mycolic acid biosynthesis in Mycobacterium smegmatis MC2 155 assessed as reduction in [1-14C]acetate incorporation at 5 times antibacterial MIC preincubated for 90 mins followed by [1-14C]acetate addition measured after 1 hr by liquid scintillation counting based TLC method; type: functional; conditions: str. MC2 155

Compound | MIC [1] [µg/mL] | Activity (HepG2) [µg/mL] | MIC90 [2] [µg/mL] | inhibition at 50 µg/mL [3] [%] | Activity (Peritoneal macrophage) [µg/mL] | MIC99 [4] [µg/mL] | inhibition [5] | inhibition [6]
CC(C)=CCOc1cccc(NC(=O)Nc2ccc(Br)cc2)c1 | 50 to 100 (≈ 133 to 266 µM) | 135.6 | > 50 | 86 | 140.2 |  |  | 
CC(C)=CCOc1cccc(NC(=O)Nc2cccc(C)c2)c1 | 50 (≈ 161 µM) | 175.3 | 32.2 (≈ 104 µM) |  | 160.3 |  |  | 
C=CCOc1ccc(NC(=O)Nc2cccc(C#N)c2)cc1 | > 200 | 103.5 | > 50 | 66 | 96.7 | > 100 |  | 
NNC(=O)c1ccncc1 [ISONIAZID] | 6.25 (≈ 45.6 µM) | > 200 | 0.11 (≈ 0.802 µM) |  | > 200 | 0.05 (≈ 0.365 µM) |  | 
CC(C)=CCOc1cccc(NC(=O)Nc2ccccc2[N+](=O)[O-])c1 | > 200 | 61.4 | > 50 | 43 | 58.1 |  |  | 
CCCCOc1cccc(NC(=O)Nc2ccccc2C)c1 | > 200 | 175.1 | > 50 | 70 | 152.9 | > 100 |  | 
CC(C)=CCOc1ccc(NC(=O)Nc2ccccc2C)cc1 | 50 to 200 (≈ 161 to 644 µM) |  | > 50 | 61 to 75 | 81.3 | 50 to 100 (≈ 161 to 322 µM) |  | 
CC(C)=CCOc1cccc(NC(=O)Nc2ccc([N+](=O)[O-])cc2)c1 | 100 (≈ 293 µM) | 91.6 | > 50 | 94 | 75.2 |  |  | 
CCCCOc1ccc(NC(=O)Nc2cccc(C#N)c2)cc1 | > 200 | 206.7 | > 50 | 22 | 180.9 | > 100 |  | 
C=CCOc1ccc(NC(=O)Nc2cccc([N+](=O)[O-])c2)cc1 | 100 (≈ 319 µM) | 111.4 | 45.5 (≈ 145 µM) |  | 87.5 | 10 to 100 (≈ 31.9 to 319 µM) |  | 
CC(C)CCOc1ccc(NC(=S)Nc2ccc(OCCC(C)C)cc2)cc1 [TIOCARLIDE] | 25 (≈ 62.4 µM) | 31.3 | 2.3 (≈ 5.74 µM) |  | 12.5 |  |  | 
CC(C)=CCOc1cccc(NC(=O)Nc2ccccc2Cl)c1 | 50 (≈ 151 µM) | 128.2 | > 50 | 64 | 105.6 |  |  | 
CC(C)=CCOc1ccc(NC(=O)Nc2cccc(C#N)c2)cc1 | 50 (≈ 156 µM) | 186.4 | > 500 | 82 | 169.1 | 5 (≈ 15.6 µM) |  | 
CC(C)=CCOc1cccc(NC(=O)Nc2ccc(Cl)cc2)c1 | 50 to 100 (≈ 151 to 302 µM) | 122.3 | > 50 | 75 | 115.3 |  |  | 
CC(C)=CCOc1cccc(NC(=O)Nc2cccc(C(F)(F)F)c2)c1 | 3.12 (≈ 8.56 µM) | 135.6 | 40.2 (≈ 110 µM) |  | 116.7 |  | inactive | Active
CC(C)=CCOc1cccc(NC(=O)Nc2ccc(C(F)(F)F)cc2)c1 | 6.25 (≈ 17.2 µM) | 142.2 | > 50 | 69 | 115.3 |  |  | 
CC(C)=CCOc1cccc(NC(=O)Nc2ccccc2)c1 | > 200 | 168.2 | > 50 | 79 | 141.8 | 30 (≈ 101 µM) |  | 
C=CCOc1ccc(NC(=O)Nc2ccccc2C)cc1 | 50 (≈ 177 µM) | 99.2 | 24.5 (≈ 86.8 µM) |  | 122.1 | 100 (≈ 354 µM) |  | 

Compound | MIC [1] [µg/mL] | Activity (HepG2) [µg/mL] | MIC90 [2] [µg/mL] | inhibition at 50 µg/mL [3] [%] | Activity (Peritoneal macrophage) [µg/mL] | MIC99 [4] [µg/mL] | inhibition [5] | inhibition [6]
CC(C)=CCOc1cccc(NC(=O)Nc2cccc(Cl)c2)c1 | 25 (≈ 75.6 µM) | 114.3 | 48.6 (≈ 147 µM) |  | 96.7 |  |  | 
CC(C)=CCOc1cccc(NC(=O)Nc2ccccc2C(F)(F)F)c1 | 12.5 (≈ 34.3 µM) | 71.4 | > 50 | 45 | 69.4 |  |  | 
CC(C)=CCOc1cccc(NC(=O)Nc2cccc(F)c2)c1 | 25 (≈ 79.5 µM) | 94 | > 50 | 89 | 83.7 |  | inactive | Active
CCCCOc1cccc(NC(=O)Nc2ccccc2)c1 | > 200 | 124.1 | > 50 | 57 | 121.7 | 50 to 100 (≈ 176 to 352 µM) |  | 
CC(C)=CCOc1cccc(NC(=O)Nc2ccccc2Br)c1 | 25 (≈ 66.6 µM) | 131.9 | 38.7 (≈ 103 µM) |  | 119.4 |  |  | 
C=CCOc1ccc(NC(=O)Nc2ccccc2)cc1 | > 200 | 182.4 | > 50 | 84 | 152.6 | > 100 |  | 
CCCCOc1ccc(NC(=O)Nc2ccccc2)cc1 | > 200 | 132.5 | > 50 | 41 | 108.9 | > 100 |  | 
CC(C)=CCOc1ccc(NC(=O)Nc2cccc([N+](=O)[O-])c2)cc1 | > 200 | 142.6 | > 50 | 69 | 131.2 | > 100 |  | 
C=CCOc1cccc(NC(=O)Nc2ccccc2)c1 | 100 (≈ 373 µM) | 150.6 | > 50 | 73 | 142.5 | 20 (≈ 74.5 µM) |  | 
CC(C)=CCOc1cccc(NC(=O)Nc2ccc(C)cc2)c1 | 12.5 (≈ 40.3 µM) | 140.6 | 10.5 (≈ 33.8 µM) |  | 127.6 |  |  | 
CC(C)=CCOc1cccc(NC(=O)Nc2ccc(F)cc2)c1 | 100 (≈ 318 µM) | 102.8 | > 50 | 68 | 87.1 |  |  | 
CC(C)=CCOc1cccc(NC(=O)Nc2cccc(Br)c2)c1 | 12.5 (≈ 33.3 µM) | 148.1 | 26.5 (≈ 70.6 µM) |  | 131.8 |  |  | 
C=CCOc1cccc(NC(=O)Nc2cccc([N+](=O)[O-])c2)c1 | 50 (≈ 160 µM) | 105.6 | > 50 | 76 | 78.4 | 5 (≈ 16 µM) |  | 
CC(C)=CCOc1cccc(NC(=O)Nc2ccccc2F)c1 | 50 (≈ 159 µM) | 82.4 | > 50 | 45 | 68.2 |  |  | 
CCCCOc1ccc(NC(=O)Nc2cccc([N+](=O)[O-])c2)cc1 |  |  |  |  | 75.2 |  |  | 
C=CCOc1cccc(NC(=O)Nc2ccccc2C)c1 | > 200 | 102.4 | > 50 | 68 | 90.3 | > 100 |  | 
CCCCOc1cccc(NC(=O)Nc2cccc([N+](=O)[O-])c2)c1 | > 200 | 97.3 | > 50 | 79 | 74.3 | 50 (≈ 152 µM) |  | 

Reference: ChEMBL document CHEMBL4041500, “Attenuation of Mycobacterium species through direct and macrophage mediated pathway by unsymmetrical diaryl urea” (Eur J Med Chem, 2017)
